TAAR1 ag: human TAAR1 agonism. Q96RJ0. CHO RD-HGA16 TAAR1, Fluo-8 calcium fluorescence; vehicle wells 0%, saturating PEA agonist 100%. activation, % at 3 µM. hit rate 0.99% among 360,000;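 active = activation above the mean activation of all test compounds in the run plus 3 SD, cut at about 38% in these data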
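test system = CHO RD-HGA16 cells carrying human TAAR1 plus Gα16 | schedule = 17-24 h seeding, 75 min 37 °C dye, 30 min RT | compound dosing = 3 µM single concentration | control set = DMSO and PEA EC100 | replicates = n 1 | signal = Fluo-8 fluorescence, 5 s baseline then 140 s kinetic read | measure = percent activation vs PEA EC100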
CHO parental Ca: counter-screen: ATP calcium response change in parental CHO cells; hit rate 0.63% among 330,000; AID 463079; parental CHO-K1, ATP-induced calcium, Fluo-8 fluorescence; inhibition, % at 5.6 µM;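 active = inhibition above that plate's mean sample inhibition plus 3 SD, cut at about 26% in these data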
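material = parental CHO cells | also added = ATP as calcium-mobilizing challenge | dosing = single point at 5.6 µM | detection = intracellular calcium via Fluo-8 no-wash fluorescent dye | read-out = % inhibition | benchmarks = low control ATP plus DMSO, high control DMSO only | repeats = one well per compound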
OX1R antag-1: human HCRTR1 antagonism; hit rate 0.43% among 330,000; O43613; inhibition, % at 5 µM; CHO/OX1R cells, Fluo-8 calcium fluorescence, orexin A;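 active = inhibition above its plate's threshold, mean inhibition of all tested compounds on the plate plus 3 SD, cut at about 37% in these data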
Target sequence (O43613 whole entry, looked up): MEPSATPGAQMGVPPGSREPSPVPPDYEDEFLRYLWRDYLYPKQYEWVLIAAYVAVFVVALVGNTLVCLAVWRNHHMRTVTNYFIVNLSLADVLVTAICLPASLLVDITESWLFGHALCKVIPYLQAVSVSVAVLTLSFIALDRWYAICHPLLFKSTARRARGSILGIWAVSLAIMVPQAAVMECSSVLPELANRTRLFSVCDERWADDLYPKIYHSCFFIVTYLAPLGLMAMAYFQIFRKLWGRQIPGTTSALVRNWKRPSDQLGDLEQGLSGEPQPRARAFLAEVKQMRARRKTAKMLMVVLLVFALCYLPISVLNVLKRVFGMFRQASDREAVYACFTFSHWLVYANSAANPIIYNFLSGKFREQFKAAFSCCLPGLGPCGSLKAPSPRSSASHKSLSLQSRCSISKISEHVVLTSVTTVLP
TAAR1 antag: human TAAR1 antagonism; inhibition, % at 3 µM; Q96RJ0; hit rate 1.5% among 360,000; CHO RD-HGA16 TAAR1, Fluo-8 calcium fluorescence, antagonist;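 active = inhibition above a per-plate cutoff, the mean inhibition of test compounds on that plate plus 3 SD, cut at about 49% in these data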
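Material: CHO RD-HGA16 cells bearing hTAAR1; compound dosing: one-point dosing, 3 µM nominal final; schedule: dye loading 75 min at 37 °C, then 30 min room temperature; measured by: calcium fluorescence with Fluo-8; control set: vehicle and agonist controls; replication: n of 1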
GalR3 antag: human GalR3 antagonism. AID 651719. O60755. inhibition, % at 3 µM. hit rate 0.44% among 360,000. HEK293 GalR3-CNG cAMP membrane potential fluorescence; galR3 body fused to GalR1 C-terminus;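 active = inhibition above the screen-wide average plus 3 SD, cut at about 13% in these data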;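 note: forskolin and galanin both at EC90 stimulate the cells; cAMP rise reported by CNG channel membrane potential dye signal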
OX1R antag-2: OX1R (human) antagonism | O43613 | inhibition, % at 6.6 µM | AID 485270 | OX1R-expressing cells, FRET antagonist read-out | hit rate 1.8% among 330,000; in the data active = inhibition mostly above about 38%, no sharp cut-off; inactive = mostly below about 40%
Numbers stand for hits; n = inactive; x = not tested or not shown. This is a sample that favours compounds with a hit; in the whole collection about 4.3% have one here.

SMILES	TAAR1 ag	CHO parental Ca	OX1R antag-1	TAAR1 antag	GalR3 antag	OX1R antag-2
CC1CCCC(C)N1CCOc1cc(N)ccc1C#N (stereo not drawn)	n	x	x	n	n	x
COC(=O)c1sc2nc(C)nc(SCC(=O)Nc3sccc3C(N)=O)c2c1C	n	n	n	n	n	n
O=C(NCc1ccco1)c1cccc2c(-c3ccc(F)c(F)c3)coc12	n	x	x	n	n	x
O=C(O)/C=C/C(=O)Nc1ccc(Oc2ccccc2)cc1	n	n	n	n	n	n
COc1cccc2cc(-c3nnc(SCC(=O)Nc4ccc(NC(C)=O)cc4)n3C)oc12	n	n	n	n	n	n
C/C=C(/C)C(=O)OC1c2c(ccc3ccc(=O)oc23)OC(C)(C)C1OC(=O)/C(C)=C\C (stereo not drawn)	n	74.8	n	n	n	44.2
Cc1ccc(-c2nc3ccccc3n2C(C)C(=O)NC(C)(C)C)cc1 (stereo not drawn)	n	x	x	n	n	x
CCN(C(=O)COC(=O)CNS(=O)(=O)c1ccc(SC)c([N+](=O)[O-])c1)C1CCCCC1	n	n	n	n	n	53
O=C1CN(C(=O)COC(=O)c2ccc([N+](=O)[O-])s2)c2ccccc2N1	x	n	n	x	x	45
COc1ccccc1C(=O)N/C(=C\c1cn(S(=O)(=O)N(C)C)c2ccccc12)C(=O)NCCCN1CCOCC1	n	n	n	n	n	n
COc1cccc(CNC(=O)CN2C(=O)CSc3ccc(S(=O)(=O)N4CCOCC4)cc32)c1	n	n	n	n	n	37
Cc1ccc(C)c(OCC(=O)Nc2ccc3c(c2)OCO3)c1	x	n	n	x	x	n
COc1cccc(OC)c1C(=O)Nc1sc2c(c1C#N)CCC2	n	n	n	n	n	55
CCCCNC(=O)N1CCC(CCC(=O)N(C)Cc2ccccc2)CC1	n	n	n	n	n	n
CN(C(=O)C1CCCC1)C1CCS(=O)(=O)C1 (stereo not drawn)	n	n	n	n	n	n
CNC[C@H](Cc1ccccc1)NC[C@@H](Cc1cccc2ccccc12)NCCc1ccc(C)cc1	43	n	n	50	n	n
O=C(N/N=C/c1cccc(C(F)(F)F)c1)c1cc2c(s1)-c1ccccc1CC2	n	n	n	n	n	n
Cc1cccc(N(CC(O)CON=C2c3ccccc3-c3ccccc32)S(C)(=O)=O)c1 (stereo not drawn)	n	n	n	n	n	63
Cc1ccc(S(=O)(=O)Nc2ccc(SC(F)F)cc2)c(C)c1	n	42.8	n	n	n	n
COc1ccc(CCN(C)C(=O)c2c(C)nn(-c3ccccc3)c2C)cc1OC	n	n	n	n	n	n
CCOc1ccc(S(=O)(=O)N2CCOCC2)cc1NC(=O)CCN1C(=O)NC2(CCCC2)C1=O	n	x	x	n	n	x
COc1ccc2nc(NC(=O)c3ccc4ncsc4c3)sc2c1	x	n	n	x	x	57
CCN(CC)S(=O)(=O)c1ccc(Cl)c(C(=O)Nc2ccc(Cl)cc2[N+](=O)[O-])c1	n	49.8	n	n	n	n
Cc1sc2ncnc(NCC(c3ccccc3)N(C)C)c2c1C (stereo not drawn)	n	n	n	n	n	n
COc1ccc(Cl)cc1Nc1nc(N)c2ccccc2n1	n	n	n	n	n	n
SMILES	TAAR1 ag	CHO parental Ca	OX1R antag-1	TAAR1 antag	GalR3 antag	OX1R antag-2
O=C(NCc1ccco1)C1CCN(C(=O)c2ccc([N+](=O)[O-])cc2)CC1	n	n	n	n	n	53
COc1ccc(NC(=O)n2ncc3c(C)cccc32)cc1OC	n	n	n	n	n	35
CCn1c2ccccc2c2cc(NC(=O)c3ccccc3[N+](=O)[O-])ccc21	n	n	n	n	n	n
NC(=O)c1nnn(-c2ccc([N+](=O)[O-])cc2)c1-c1ccccc1	n	n	n	n	n	43.5
CCc1nc2ccc(C(=O)NCCNC(C)=O)cn2c1N(CC)CCOC	n	x	x	n	n	x
Cc1[nH]nc2c1C(c1ccc(F)cc1)N(c1ccccc1)C2=O (stereo not drawn)	n	x	x	n	n	x
COc1ccc(OCC(=O)Nc2cccc(-c3nc4ccccc4o3)c2)cc1	n	n	n	49.4	n	n
CC(C)Nc1nc(NC(C)C)nc(N(C)N)n1	n	100	n	n	n	n
CC(=O)N1CCCc2cc(S(=O)(=O)N3CCCC(C(=O)N4CCN(c5cc(C)ccc5C)CC4)C3)ccc21 (stereo not drawn)	n	44	51	n	n	40
CCOP(=O)(c1ccccc1)c1nc(-c2ccccc2C)oc1N1CCCCC1 (stereo not drawn)	60	n	n	n	n	n
O=C(Cc1ccc([N+](=O)[O-])cc1)NCc1ccc2c(c1)OCO2	n	n	n	n	n	n
COc1ccc(OC)c(CCNC(=O)CCC(=O)N2CCOc3ccc(C)cc32)c1	n	n	n	n	x	39
COCCNc1ncnc2nc[nH]c12	n	n	n	n	n	n
CCOC(=O)CSc1nnc(CNc2ccc(Cl)cc2)n1-c1ccccc1	n	n	n	52	n	n
Cc1ccc([C@@H]2CC=C(C(=O)O)[C@H](c3ccc(F)cc3)N2S(=O)(=O)c2ccccc2C)cc1	n	n	n	n	n	57
Oc1ccc(Cl)cc1CNCc1ccc(Cl)cc1	49	n	n	n	n	n
O=C(Nc1ccc(N2CCOCC2)cc1)Nc1ccc2nc(-c3ccco3)c(-c3ccco3)nc2c1	n	n	n	49	n	51
COc1ccc(CCNC(=O)Cc2ccc([N+](=O)[O-])cc2)cc1OC	n	n	n	n	n	n
O=c1c(-c2nnc(SCc3ccc(Cl)cc3)o2)cccn1Cc1ccccc1	n	n	n	n	n	39.8
Cc1nn(C(C)(C)C)c(OC(=O)c2ccco2)c1Sc1ccccc1	n	n	n	n	n	n
Cc1ccc([C@@H]2CC=C(C(=O)O)[C@H](c3ccc(Cl)cc3)N2S(=O)(=O)c2ccccc2C)cc1	n	n	n	n	n	49
CN(CC(=O)Nc1ccc(F)cc1)C(=O)c1ccc(N2C(=O)CCC2=O)cc1	n	n	n	n	n	n
CCCCNC(=O)c1sc(=S)n2c1[nH]c(=O)c1ccc(C(=O)NCCc3ccc(OC)c(OC)c3)cc12	x	n	n	x	x	n
Cc1cc(O)cc(=O)n1-c1ccc(OC(F)F)cc1	n	x	x	n	n	x
O=C(CN1CCOCC1)Nc1nc(-c2ccc3c(c2)CCN3S(=O)(=O)c2ccccc2)cs1	n	n	n	53	n	n
COC(=O)N[C@@H]1C[C@H]2[C@@H]3CC[C@H]4C[C@@H](OC)CC[C@]4(C)[C@H]3CC[C@@]12C	n	n	n	n	n	n
CC(C)(C)NC(=O)C(c1ccccc1)n1c(-c2ccc(-c3ccccc3)cc2)nc2ccccc21 (stereo not drawn)	n	x	x	n	n	x
O=S(=O)(NCCOCCNS(=O)(=O)c1ccccc1)c1ccccc1	n	n	n	n	n	n
CC1(C(=O)Nc2cnc3ccccc3c2)CCN1Cc1ccccc1OC(F)F (stereo not drawn)	n	x	x	61.6	n	x
